Results taken from ChEMBL document CHEMBL5724801, “EUbOPEN Chemogenomics Library - Multiplex” (2024).
“And” between values parts separate entries of the source, which are not always exact repeats. Identical values can stand only once.

Test system: Fibroblast
Assay: Multiplex assay against human fibroblast
Format: toxicity, cell-based
In short: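 Live cells carried four stains from seeding: Hoechst33342, BioTracker Green Microtubule Cytoskeleton Dye, MitoTracker Red and Annexin V Alexa Fluor 680. They were imaged on a CQ1 microscope at 37°C and 5% CO2 after compound addition. Using CellPathfinder machine-learning gating, cells were split into Hoechst high-intensity objects or normal cells, normal cells into healthy, pyknosed or fragmented nuclei, and pyknosed cells into mitotic or apoptotic; tubulin, mitochondrial-mass and membrane-permeability phenotypes are per cents of healthy-nucleus cells.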

[1] = 12 h, 1 µM, compound concentration 1 uM
[2] = 12 h, 10 µM, compound concentration 10 uM
[3] = 24 h, 1 µM, compound concentration 1 uM
[4] = 24 h, 10 µM, compound concentration 10 uM
[5] = 48 h, 1 µM, compound concentration 1 uM
[6] = 48 h, 10 µM, compound concentration 10 uM

Question: CCn1c(-c2nonc2N)nc2c(C#CC(C)(C)O)ncc(OCC3CCCNC3)c21 (centres undefined) was tested. Which “Population Apoptotic (%)” value [1] did it give?
Answer: 9.09% and 27.03%

Question: What about the “Population Fragmented Nuclei (%)” value [1] of the same compound?
Answer: 15.15% and 9.22%

Question: And the “Population Healthy Nuclei (%)” value [1]?
Answer: 64.85% and 77.66%

Question: And the “Population Hoechst High Intensity Objects (%)” value [1]?
Answer: 0%

Question: And the “Population Membrane Permeable-Phenotype (%)” value [1]?
Answer: 4.67% and 1.83%

Question: And the “Population Mitochondria Different-Phenotype (%)” value [1]?
Answer: 8.41% and 8.68%

Question: What about the “Population Mitotic Cells (%)” value [1] of the same compound?
Answer: 90.91% and 72.97%

Question: What about the “Population Normal (%)” value [1] of the same compound?
Answer: 100%

Question: What about the “Population Pyknosed Nuclei (%)” value [1] of the same compound?
Answer: 20% and 13.12%

Question: And the “Population Tubulin-Different-Phenotype (%)” value [1]?
Answer: 9.35% and 19.63%

Question: What about the “Total Cell Count” value [1] of the same compound?
Answer: 165 and 282

Question: And the “Population Apoptotic (%)” value [2]?
Answer: 13.33% and 12.2%

Question: And the “Population Fragmented Nuclei (%)” value [2]?
Answer: 17.67% and 9.62%

Question: What about the “Population Healthy Nuclei (%)” value [2] of the same compound?
Answer: 66.43% and 74.62%

Question: And the “Population Hoechst High Intensity Objects (%)” value [2]?
Answer: 0%

Question: What about the “Population Membrane Permeable-Phenotype (%)” value [2] of the same compound?
Answer: 6.91% and 2.06%

Question: And the “Population Mitochondria Different-Phenotype (%)” value [2]?
Answer: 25% and 13.4%

Question: What about the “Population Mitotic Cells (%)” value [2] of the same compound?
Answer: 86.67% and 87.8%

Question: What about the “Population Normal (%)” value [2] of the same compound?
Answer: 100%

Question: What about the “Population Pyknosed Nuclei (%)” value [2] of the same compound?
Answer: 15.9% and 15.77%

Question: And the “Population Tubulin-Different-Phenotype (%)” value [2]?
Answer: 35.64% and 40.21%

Question: What about the “Total Cell Count” value [2] of the same compound?
Answer: 283 and 260

Question: And the “Population Fragmented Nuclei (%)” value [3]?
Answer: 14.1% and 7.45%

Question: What about the “Population Healthy Nuclei (%)” value [3] of the same compound?
Answer: 73.08% and 80.78%

Question: What about the “Population Hoechst High Intensity Objects (%)” value [3] of the same compound?
Answer: 0%

Question: What about the “Population Membrane Permeable-Phenotype (%)” value [3] of the same compound?
Answer: 0.88% and 1.46%

Question: And the “Population Mitochondria Different-Phenotype (%)” value [3]?
Answer: 5.26% and 11.65%

Question: And the “Population Mitotic Cells (%)” value [3]?
Answer: 90% and 63.33%

Question: And the “Population Normal (%)” value [3]?
Answer: 100%

Question: And the “Population Pyknosed Nuclei (%)” value [3]?
Answer: 12.82% and 11.76%

Question: And the “Total Cell Count” value [3]?
Answer: 156 and 255

Question: What about the “Population Apoptotic (%)” value [4] of the same compound?
Answer: 7.41% and 9.09%

Question: What about the “Population Fragmented Nuclei (%)” value [4] of the same compound?
Answer: 24.25% and 15.79%

Question: And the “Population Healthy Nuclei (%)” value [4]?
Answer: 61.04% and 77.78%

Question: And the “Population Hoechst High Intensity Objects (%)” value [4]?
Answer: 0%

Question: And the “Population Membrane Permeable-Phenotype (%)” value [4]?
Answer: 1.79% and 2.26%

Question: And the “Population Mitotic Cells (%)” value [4]?
Answer: 92.59% and 90.91%

Question: And the “Population Normal (%)” value [4]?
Answer: 100%

Question: And the “Population Pyknosed Nuclei (%)” value [4]?
Answer: 14.71% and 6.43%

Question: What about the “Population Tubulin-Different-Phenotype (%)” value [4] of the same compound?
Answer: 40.18% and 33.08%

Question: And the “Total Cell Count” value [4]?
Answer: 367 and 342

Question: What about the “Population Apoptotic (%)” value [5] of the same compound?
Answer: 23.08% and 33.33%

Question: What about the “Population Fragmented Nuclei (%)” value [5] of the same compound?
Answer: 5.03% and 4.44%

Question: And the “Population Healthy Nuclei (%)” value [5]?
Answer: 86.79% and 87.1%

Question: And the “Population Hoechst High Intensity Objects (%)” value [5]?
Answer: 0%

Question: And the “Population Membrane Permeable-Phenotype (%)” value [5]?
Answer: 2.9% and 4.63%

Question: What about the “Population Mitotic Cells (%)” value [5] of the same compound?
Answer: 76.92% and 66.67%

Question: What about the “Population Normal (%)” value [5] of the same compound?
Answer: 100%

Question: And the “Population Pyknosed Nuclei (%)” value [5]?
Answer: 8.18% and 8.47%

Question: And the “Total Cell Count” value [5]?
Answer: 159 and 248

Question: What about the “Population Apoptotic (%)” value [6] of the same compound?
Answer: 30% and 29.41%

Question: What about the “Population Fragmented Nuclei (%)” value [6] of the same compound?
Answer: 21.53% and 21.32%

Question: What about the “Population Healthy Nuclei (%)” value [6] of the same compound?
Answer: 69.97% and 74.37%

Question: What about the “Population Hoechst High Intensity Objects (%)” value [6] of the same compound?
Answer: 0%

Question: And the “Population Membrane Permeable-Phenotype (%)” value [6]?
Answer: 1.21% and 0.68%

Question: And the “Population Mitochondria Different-Phenotype (%)” value [6]?
Answer: 8.91% and 1.71%

Question: And the “Population Mitotic Cells (%)” value [6]?
Answer: 70% and 70.59%

Question: What about the “Population Normal (%)” value [6] of the same compound?
Answer: 100%

Question: And the “Population Pyknosed Nuclei (%)” value [6]?
Answer: 8.5% and 4.31%

Question: And the “Population Tubulin-Different-Phenotype (%)” value [6]?
Answer: 29.55% and 33.11%

Question: And the “Total Cell Count” value [6]?
Answer: 353 and 394

Question: With Cc1ccc(-c2c(C(=O)CF)n(CCCO)c3ncnc(N)c23)cc1 as the compound, how does the “Population Apoptotic (%)” value [1] read?
Answer: 36% and 12.9%

Question: What about the “Population Fragmented Nuclei (%)” value [1] of the same compound?
Answer: 17.65% and 9.49%

Question: What about the “Population Healthy Nuclei (%)” value [1] of the same compound?
Answer: 63.97% and 78.26%

Question: What about the “Population Hoechst High Intensity Objects (%)” value [1] of the same compound?
Answer: 0%

Question: And the “Population Membrane Permeable-Phenotype (%)” value [1]?
Answer: 1.15% and 2.53%

Question: What about the “Population Mitochondria Different-Phenotype (%)” value [1] of the same compound?
Answer: 9.2% and 6.06%

Question: What about the “Population Mitotic Cells (%)” value [1] of the same compound?
Answer: 64% and 87.1%

Question: What about the “Population Normal (%)” value [1] of the same compound?
Answer: 100%

Question: What about the “Population Pyknosed Nuclei (%)” value [1] of the same compound?
Answer: 18.38% and 12.25%

Question: What about the “Population Tubulin-Different-Phenotype (%)” value [1] of the same compound?
Answer: 13.79% and 12.12%

Question: What about the “Total Cell Count” value [1] of the same compound?
Answer: 136 and 253

Question: And the “Population Apoptotic (%)” value [2]?
Answer: 6.98% and 18.18%

Question: What about the “Population Fragmented Nuclei (%)” value [2] of the same compound?
Answer: 10.16% and 6%

Question: And the “Population Healthy Nuclei (%)” value [2]?
Answer: 66.84% and 77.5%

Question: And the “Population Hoechst High Intensity Objects (%)” value [2]?
Answer: 0%

Question: And the “Population Membrane Permeable-Phenotype (%)” value [2]?
Answer: 4% and 4.52%

Question: And the “Population Mitochondria Different-Phenotype (%)” value [2]?
Answer: 8% and 11.61%

Question: And the “Population Mitotic Cells (%)” value [2]?
Answer: 93.02% and 81.82%

Question: What about the “Population Normal (%)” value [2] of the same compound?
Answer: 100%

Question: And the “Population Pyknosed Nuclei (%)” value [2]?
Answer: 22.99% and 16.5%

Question: What about the “Population Tubulin-Different-Phenotype (%)” value [2] of the same compound?
Answer: 19.2% and 29.03%

Question: What about the “Total Cell Count” value [2] of the same compound?
Answer: 187 and 200

Question: What about the “Population Apoptotic (%)” value [3] of the same compound?
Answer: 12.12% and 12%

Question: What about the “Population Healthy Nuclei (%)” value [3] of the same compound?
Answer: 62.58% and 87.98%

Question: And the “Population Hoechst High Intensity Objects (%)” value [3]?
Answer: 0%

Question: What about the “Population Membrane Permeable-Phenotype (%)” value [3] of the same compound?
Answer: 6.86% and 1.32%

Question: What about the “Population Mitochondria Different-Phenotype (%)” value [3] of the same compound?
Answer: 2.94% and 5.29%

Question: What about the “Population Mitotic Cells (%)” value [3] of the same compound?
Answer: 87.88% and 88%

Question: And the “Population Normal (%)” value [3]?
Answer: 100%

Question: What about the “Population Pyknosed Nuclei (%)” value [3] of the same compound?
Answer: 20.25% and 9.69%

Question: And the “Population Tubulin-Different-Phenotype (%)” value [3]?
Answer: 14.71% and 10.57%

Question: What about the “Total Cell Count” value [3] of the same compound?
Answer: 163 and 258

Question: What about the “Population Apoptotic (%)” value [4] of the same compound?
Answer: 9.3% and 10%

Question: And the “Population Fragmented Nuclei (%)” value [4]?
Answer: 8.8% and 4.95%

Question: What about the “Population Healthy Nuclei (%)” value [4] of the same compound?
Answer: 71.3% and 85.15%

Question: What about the “Population Hoechst High Intensity Objects (%)” value [4] of the same compound?
Answer: 0%

Question: And the “Population Membrane Permeable-Phenotype (%)” value [4]?
Answer: 8.44% and 2.33%

Question: What about the “Population Mitochondria Different-Phenotype (%)” value [4] of the same compound?
Answer: 4.55% and 5.81%

Question: And the “Population Mitotic Cells (%)” value [4]?
Answer: 90.7% and 90%

Question: And the “Population Normal (%)” value [4]?
Answer: 100%

Question: And the “Population Pyknosed Nuclei (%)” value [4]?
Answer: 19.91% and 9.9%

Question: What about the “Population Tubulin-Different-Phenotype (%)” value [4] of the same compound?
Answer: 23.38% and 29.07%

Question: And the “Total Cell Count” value [4]?
Answer: 216 and 202

Question: And the “Population Apoptotic (%)” value [5]?
Answer: 26.67% and 20%

Question: And the “Population Healthy Nuclei (%)” value [5]?
Answer: 73.05% and 89.29%

Question: And the “Population Hoechst High Intensity Objects (%)” value [5]?
Answer: 0%

Question: What about the “Population Membrane Permeable-Phenotype (%)” value [5] of the same compound?
Answer: 1.64% and 1.78%

Question: And the “Population Mitotic Cells (%)” value [5]?
Answer: 73.33% and 80%

Question: And the “Population Normal (%)” value [5]?
Answer: 100%

Question: And the “Population Pyknosed Nuclei (%)” value [5]?
Answer: 8.98% and 7.94%

Question: What about the “Population Tubulin-Different-Phenotype (%)” value [5] of the same compound?
Answer: 7.38% and 16.44%

Question: What about the “Total Cell Count” value [5] of the same compound?
Answer: 167 and 252

Question: What about the “Population Apoptotic (%)” value [6] of the same compound?
Answer: 9.09% and 27.27%

Question: And the “Population Fragmented Nuclei (%)” value [6]?
Answer: 7.76% and 9.13%

Question: What about the “Population Healthy Nuclei (%)” value [6] of the same compound?
Answer: 87.21% and 80.29%

Question: What about the “Population Hoechst High Intensity Objects (%)” value [6] of the same compound?
Answer: 0%

Question: And the “Population Membrane Permeable-Phenotype (%)” value [6]?
Answer: 1.57% and 0.6%

Question: What about the “Population Mitochondria Different-Phenotype (%)” value [6] of the same compound?
Answer: 8.9% and 2.4%

Question: And the “Population Mitotic Cells (%)” value [6]?
Answer: 90.91% and 72.73%

Question: And the “Population Normal (%)” value [6]?
Answer: 100%

Question: And the “Population Pyknosed Nuclei (%)” value [6]?
Answer: 5.02% and 10.58%

Question: And the “Population Tubulin-Different-Phenotype (%)” value [6]?
Answer: 9.42% and 27.54%

Question: And the “Total Cell Count” value [6]?
Answer: 219 and 208
